Laboratory results from ChEMBL document CHEMBL2331542, “Synthesis and in vitro antibacterial activity of quinolone/naphthyridone derivatives containing 3-alkoxyimino-4-(methyl)aminopiperidine scaffolds” (2013).
Converted amounts (≈) assume the structure as drawn.

Legend:
Assay type in all cases: functional
Escherichia coli [1] = experiment: Antibacterial activity against extended-spectrum beta-lactamase-producing Escherichia coli isolate 12-4
In short: (§1)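 MIC determined in vitro by a standard technique and defined as the lowest compound concentration giving complete inhibition of bacterial growth. The Gram-positive and Gram-negative panels were tested alongside gemifloxacin, levofloxacin and ciprofloxacin reference drugs.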

Escherichia coli [2] = experiment: Antibacterial activity against extended-spectrum beta-lactamase-producing Escherichia coli isolate 12-2; in short: as §1
Escherichia coli [3] = experiment: Antibacterial activity against extended-spectrum beta-lactamase-producing Escherichia coli isolate 12-1; in short: as §1
Escherichia coli [4] = experiment: Antibacterial activity against Escherichia coli isolate 12-5; in short: as §1
Escherichia coli [5] = experiment: Antibacterial activity against Escherichia coli isolate 12-4; in short: as §1
Escherichia coli [6] = experiment: Antibacterial activity against Escherichia coli isolate 12-1; in short: as §1
Escherichia coli [7] = experiment: Antibacterial activity against Escherichia coli ATCC 25922; in short: as §1
Streptococcus pneumoniae [8] = experiment: Antibacterial activity against Streptococcus pneumoniae isolate 12-5; in short: as §1
Streptococcus pneumoniae [9] = experiment: Antibacterial activity against Streptococcus pneumoniae isolate 12-2; in short: as §1
[10] = test system: Staphylococcus epidermidis; experiment: Antibacterial activity against methicillin-resistant Staphylococcus epidermidis isolate 12-35
In short: (§2)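 MIC determined in vitro by standard techniques, defined as the lowest compound concentration giving complete inhibition of bacterial growth. Gemifloxacin, levofloxacin and ciprofloxacin were tested alongside as reference drugs.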

[11] = test system: Staphylococcus epidermidis; experiment: Antibacterial activity against methicillin-resistant Staphylococcus epidermidis isolate 12-33; in short: as §2
[12] = test system: Staphylococcus epidermidis; experiment: Antibacterial activity against methicillin-resistant Staphylococcus epidermidis isolate 12-5; in short: as §2
[13] = test system: Staphylococcus epidermidis; experiment: Antibacterial activity against methicillin-sensitive Staphylococcus epidermidis isolate 12-3; in short: as §1
[14] = test system: Staphylococcus epidermidis; experiment: Antibacterial activity against methicillin-sensitive Staphylococcus epidermidis isolate 12-2; in short: as §1
[15] = test system: Staphylococcus epidermidis; experiment: Antibacterial activity against methicillin-sensitive Staphylococcus epidermidis isolate 12-1; in short: as §1
Staphylococcus aureus [16] = experiment: Antibacterial activity against methicillin-resistant Staphylococcus aureus isolate 12-15; in short: as §2
Staphylococcus aureus [17] = experiment: Antibacterial activity against methicillin-resistant Staphylococcus aureus isolate 12-13; in short: as §2
Staphylococcus aureus [18] = experiment: Antibacterial activity against methicillin-resistant Staphylococcus aureus isolate 12-3; in short: as §2
Staphylococcus aureus [19] = experiment: Antibacterial activity against methicillin-sensitive Staphylococcus aureus isolate 12-10; in short: as §1
Staphylococcus aureus [20] = experiment: Antibacterial activity against methicillin-sensitive Staphylococcus aureus isolate 12-7; in short: as §1
Staphylococcus aureus [21] = experiment: Antibacterial activity against methicillin-sensitive Staphylococcus aureus isolate 12-6; in short: as §1
Staphylococcus aureus [22] = experiment: Antibacterial activity against Staphylococcus aureus […]; in short: as §1
Pseudomonas aeruginosa [23] = experiment: Antibacterial activity against Pseudomonas aeruginosa isolate 12-2; in short: as §1
Pseudomonas aeruginosa [24] = experiment: Antibacterial activity against Pseudomonas aeruginosa isolate 12-1; in short: as §1
Pseudomonas aeruginosa [25] = experiment: Antibacterial activity against Pseudomonas aeruginosa ATCC 27853; in short: as §1
Klebsiella pneumoniae [26] = experiment: Antibacterial activity against extended-spectrum beta-lactamase-producing Klebsiella pneumoniae isolate 12-4; in short: as §1
Klebsiella pneumoniae [27] = experiment: Antibacterial activity against extended-spectrum beta-lactamase-producing Klebsiella pneumoniae isolate 12-2; in short: as §1
Klebsiella pneumoniae [28] = experiment: Antibacterial activity against extended-spectrum beta-lactamase-producing Klebsiella pneumoniae isolate 12-1; in short: as §1
Klebsiella pneumoniae [29] = experiment: Antibacterial activity against Klebsiella pneumoniae isolate 12-4; in short: as §1
Klebsiella pneumoniae [30] = experiment: Antibacterial activity against Klebsiella pneumoniae isolate 12-2; in short: as §1
Klebsiella pneumoniae [31] = experiment: Antibacterial activity against Klebsiella pneumoniae isolate 12-1; in short: as §1

Row | SMILES | MIC (Escherichia coli [1]) [µg/mL] | MIC (Escherichia coli [2]) [µg/mL] | MIC (Escherichia coli [3]) [µg/mL] | MIC (Escherichia coli [4]) [µg/mL] | MIC (Escherichia coli [5]) [µg/mL] | MIC (Escherichia coli [6]) [µg/mL] | MIC (Escherichia coli [7]) [µg/mL] | MIC (Streptococcus pneumoniae [8]) [µg/mL] | MIC (Streptococcus pneumoniae [9]) [µg/mL] | MIC [10] [µg/mL] | MIC [11] [µg/mL] | MIC [12] [µg/mL] | MIC [13] [µg/mL] | MIC [14] [µg/mL] | MIC [15] [µg/mL] | MIC (Staphylococcus aureus [16]) [µg/mL] | MIC (Staphylococcus aureus [17]) [µg/mL] | MIC (Staphylococcus aureus [18]) [µg/mL] | MIC (Staphylococcus aureus [19]) [µg/mL] | MIC (Staphylococcus aureus [20]) [µg/mL] | further results
1 | CNC1CCN(c2c(F)cc3c(=O)c(C(=O)O)cn4c3c2OC[C@@H]4C)C/C1=N\OC (stereo partly drawn) | 16 (≈ 38.2 µM) | > 128 | 128 (≈ 306 µM) | 128 (≈ 306 µM) | 128 (≈ 306 µM) | 8 (≈ 19.1 µM) | 0.25 (≈ 0.597 µM) | 1 (≈ 2.39 µM) | 1 (≈ 2.39 µM) | 0.125 (≈ 0.299 µM) | < 0.008 | 0.125 (≈ 0.299 µM) | 0.5 (≈ 1.19 µM) | 2 (≈ 4.78 µM) | 0.5 (≈ 1.19 µM) | 1 (≈ 2.39 µM) | 1 (≈ 2.39 µM) | 1 (≈ 2.39 µM) | 0.25 (≈ 0.597 µM) | 1 (≈ 2.39 µM) | MIC (Staphylococcus aureus [21]): 0.25 µg/mL (≈ 0.597 µM); MIC (Staphylococcus aureus [22]): 0.25 µg/mL (≈ 0.597 µM); MIC (Pseudomonas aeruginosa [23]): 8 µg/mL (≈ 19.1 µM); MIC (Pseudomonas aeruginosa [24]): 8 µg/mL (≈ 19.1 µM); MIC (Pseudomonas aeruginosa [25]): 4 µg/mL (≈ 9.56 µM); MIC (Klebsiella pneumoniae [26]): 0.5 µg/mL (≈ 1.19 µM); MIC (Klebsiella pneumoniae [27]): 16 µg/mL (≈ 38.2 µM); MIC (Klebsiella pneumoniae [28]): 16 µg/mL (≈ 38.2 µM); MIC (Klebsiella pneumoniae [29]): 0.5 µg/mL (≈ 1.19 µM); MIC (Klebsiella pneumoniae [30]): 1 µg/mL (≈ 2.39 µM); MIC (Klebsiella pneumoniae [31]): 1 µg/mL (≈ 2.39 µM)
2 | CCO/N=C1\CN(c2c(F)cc3c(=O)c(C(=O)O)cn(C4CC4)c3c2F)CCC1NC (stereo not drawn) | 16 (≈ 36.8 µM) | > 128 | > 128 | > 128 | > 128 | 8 (≈ 18.4 µM) | 16 (≈ 36.8 µM) | 1 (≈ 2.3 µM) | 0.5 (≈ 1.15 µM) | 1 (≈ 2.3 µM) | 1 (≈ 2.3 µM) | 1 (≈ 2.3 µM) | 0.5 (≈ 1.15 µM) | 1 (≈ 2.3 µM) | 0.5 (≈ 1.15 µM) | 0.5 (≈ 1.15 µM) | 0.5 (≈ 1.15 µM) | 0.5 (≈ 1.15 µM) | 0.125 (≈ 0.288 µM) | 128 (≈ 295 µM) | MIC (Staphylococcus aureus [21]): 0.5 µg/mL (≈ 1.15 µM); MIC (Staphylococcus aureus [22]): 0.5 µg/mL (≈ 1.15 µM); MIC (Pseudomonas aeruginosa [23]): 16 µg/mL (≈ 36.8 µM); MIC (Pseudomonas aeruginosa [24]): 16 µg/mL (≈ 36.8 µM); MIC (Pseudomonas aeruginosa [25]): 16 µg/mL (≈ 36.8 µM); MIC (Klebsiella pneumoniae [26]): > 128 µg/mL; MIC (Klebsiella pneumoniae [27]): 16 µg/mL (≈ 36.8 µM); MIC (Klebsiella pneumoniae [28]): 16 µg/mL (≈ 36.8 µM); MIC (Klebsiella pneumoniae [29]): 1 µg/mL (≈ 2.3 µM); MIC (Klebsiella pneumoniae [30]): 1 µg/mL (≈ 2.3 µM); MIC (Klebsiella pneumoniae [31]): 2 µg/mL (≈ 4.6 µM)
3 | CNC1CCN(c2nc3c(cc2F)c(=O)c(C(=O)O)cn3C2CC2)C/C1=N\OC (stereo not drawn) | 16 (≈ 39.7 µM) | > 128 | > 128 | > 128 | > 128 | 4 (≈ 9.92 µM) | 0.125 (≈ 0.31 µM) | 0.5 (≈ 1.24 µM) | 0.5 (≈ 1.24 µM) | 0.25 (≈ 0.62 µM) | 0.06 (≈ 0.149 µM) | 0.25 (≈ 0.62 µM) | 0.5 (≈ 1.24 µM) | 2 (≈ 4.96 µM) | 0.5 (≈ 1.24 µM) | 1 (≈ 2.48 µM) | 1 (≈ 2.48 µM) | 1 (≈ 2.48 µM) | 0.25 (≈ 0.62 µM) | 0.5 (≈ 1.24 µM) | MIC (Staphylococcus aureus [21]): 0.25 µg/mL (≈ 0.62 µM); MIC (Staphylococcus aureus [22]): 0.5 µg/mL (≈ 1.24 µM); MIC (Pseudomonas aeruginosa [23]): 16 µg/mL (≈ 39.7 µM); MIC (Pseudomonas aeruginosa [24]): 16 µg/mL (≈ 39.7 µM); MIC (Pseudomonas aeruginosa [25]): 2 µg/mL (≈ 4.96 µM); MIC (Klebsiella pneumoniae [26]): 0.125 µg/mL (≈ 0.31 µM); MIC (Klebsiella pneumoniae [27]): 16 µg/mL (≈ 39.7 µM); MIC (Klebsiella pneumoniae [28]): 16 µg/mL (≈ 39.7 µM); MIC (Klebsiella pneumoniae [29]): 0.125 µg/mL (≈ 0.31 µM); MIC (Klebsiella pneumoniae [30]): 0.5 µg/mL (≈ 1.24 µM); MIC (Klebsiella pneumoniae [31]): 0.5 µg/mL (≈ 1.24 µM)
